Data: BindingDB's records for doi:10.1021/jm00074a030 (Wellcome Research Laboratories, 1993)

target: Thymidylate synthase (Homo sapiens, UniProt P04818); assay: Inhibition of purified human thymidylate synthase (TS) isolated from an Escherichia coli harboring a plasmid with thy A gene cloned from SV40 transformed human fibroblast cells
Procedure, shortened: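 Purified recombinant human TS, expressed in E. coli from a thyA gene cloned from SV40-transformed human fibroblasts. Inhibition was measured by a modified tritium-release assay. Ki was estimated by treating compounds as tight-binding noncompetitive inhibitors.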

Chain of Thymidylate synthase (P04818 whole entry): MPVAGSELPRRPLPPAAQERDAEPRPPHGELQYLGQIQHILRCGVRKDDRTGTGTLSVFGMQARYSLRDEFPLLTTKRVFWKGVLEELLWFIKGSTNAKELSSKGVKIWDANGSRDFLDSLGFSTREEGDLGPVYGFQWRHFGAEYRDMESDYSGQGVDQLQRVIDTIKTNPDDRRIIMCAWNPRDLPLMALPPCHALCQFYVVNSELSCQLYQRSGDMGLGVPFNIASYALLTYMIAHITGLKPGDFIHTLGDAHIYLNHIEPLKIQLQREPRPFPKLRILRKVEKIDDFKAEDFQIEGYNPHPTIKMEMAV

Row | SMILES | Ki [nM]
1 | Nc1nc(O)c2c(ccc3ccc(Br)cc32)n1 | 20
2 | Nc1nc(O)c2c(ccc3ccc(NS(=O)(=O)c4ccc(C(=O)N[C@@H](CCC(=O)O)C(=O)O)cc4)cc32)n1 | 100
3 | Nc1nc2ccc3cc(S(=O)(=O)Nc4ccc(C(=O)N[C@@H](CCC(=O)O)C(=O)O)cc4)c(Br)cc3c2c(=O)[nH]1 | 16400
